# Experimental data from ChEMBL document CHEMBL1132256, “Structure-activity relationships for substituted bis(acridine-4-carboxamides): a new class of anticancer agents” (J Med Chem, 1999).
# Tested on: CAKI-1
# Experiment: inhibitory activity against renal tumor […] cell line.
# Format: functional
# Details: Homo sapiens
# Method in brief: (§1)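 Tested in the NCI human cell line panel. GI50 = drug concentration (nM) giving growth inhibition to 50% of controls; values below 10 nM were taken as 10 nM in calculations.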
row,SMILES,GI50
1,CN(CCCNC(=O)c1cccc2cc3cccc(-c4ccccc4)c3nc12)CCCNC(=O)c1cccc2cc3cccc(-c4ccccc4)c3nc12,12 µM
2,Cc1ccc2cc3ccccc3nc2c1C(=O)NCCCN(C)CCCNC(=O)c1c(C)ccc2cc3ccccc3nc12,6.36 µM
3,CN(CCCNC(=O)c1cccc2cc3c(Cl)cccc3nc12)CCCNC(=O)c1cccc2cc3c(Cl)cccc3nc12,0.45 µM
4,Cc1ccc(C(=O)NCCCN(C)CCCNC(=O)c2ccc(C)c3cc4ccccc4nc23)c2nc3ccccc3cc12,0.042 µM
5,Cc1ccc2nc3c(C(=O)NCCCN(C)CCCNC(=O)c4cccc5cc6cc(C)ccc6nc45)cccc3cc2c1,0.268 µM

# Tested on: HCT-116
# Experiment: inhibitory activity against colon HCT116 cell line.
# Format: functional
# Details: Homo sapiens
# Method in brief: as §1
row,GI50,SMILES
1,5.06 µM,CN(CCCNC(=O)c1cccc2cc3cccc(-c4ccccc4)c3nc12)CCCNC(=O)c1cccc2cc3cccc(-c4ccccc4)c3nc12
2,0.446 µM,Cc1ccc2cc3ccccc3nc2c1C(=O)NCCCN(C)CCCNC(=O)c1c(C)ccc2cc3ccccc3nc12
3,0.216 µM,CN(CCCNC(=O)c1cccc2cc3c(Cl)cccc3nc12)CCCNC(=O)c1cccc2cc3c(Cl)cccc3nc12
4,< 0.01 µM,Cc1ccc(C(=O)NCCCN(C)CCCNC(=O)c2ccc(C)c3cc4ccccc4nc23)c2nc3ccccc3cc12
5,0.012 µM,Cc1ccc2nc3c(C(=O)NCCCN(C)CCCNC(=O)c4cccc5cc6cc(C)ccc6nc45)cccc3cc2c1

# Tested on: HT-29
# Experiment: inhibitory activity against colon HT-29 cell line.
# Format: functional
# Details: Homo sapiens
# Method in brief: as §1
row,GI50,SMILES
1,1.62 µM,CN(CCCNC(=O)c1cccc2cc3cccc(-c4ccccc4)c3nc12)CCCNC(=O)c1cccc2cc3cccc(-c4ccccc4)c3nc12
2,1.43 µM,Cc1ccc2cc3ccccc3nc2c1C(=O)NCCCN(C)CCCNC(=O)c1c(C)ccc2cc3ccccc3nc12
3,0.12 µM,CN(CCCNC(=O)c1cccc2cc3c(Cl)cccc3nc12)CCCNC(=O)c1cccc2cc3c(Cl)cccc3nc12
4,< 0.01 µM,Cc1ccc(C(=O)NCCCN(C)CCCNC(=O)c2ccc(C)c3cc4ccccc4nc23)c2nc3ccccc3cc12
5,0.034 µM,Cc1ccc2nc3c(C(=O)NCCCN(C)CCCNC(=O)c4cccc5cc6cc(C)ccc6nc45)cccc3cc2c1

# Tested on: Jurkat
# Experiment: Concentration required to inhibit 50% growth of human Jurkat cells
# Format: functional, cell-based
# Details: not given
# Method in brief: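 Jurkat leukemia (JLC) cells seeded at 3.75 × 10^3 cells/well and exposed to drug for 4 days; growth measured by sulforhodamine assay. IC50 = drug concentration (nM) reducing cell number to 50% of control cultures. Independent assays in duplicate, coefficients of variation ca. 25%.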
row,IC50,SMILES
1,2.54 µM,CN(CCCNC(=O)c1cccc2cc3cccc(-c4ccccc4)c3nc12)CCCNC(=O)c1cccc2cc3cccc(-c4ccccc4)c3nc12
2,1.29 µM,Cc1ccc2cc3ccccc3nc2c1C(=O)NCCCN(C)CCCNC(=O)c1c(C)ccc2cc3ccccc3nc12
3,0.238 µM,CN(CCCNC(=O)c1cccc2cc3c(Cl)cccc3nc12)CCCNC(=O)c1cccc2cc3c(Cl)cccc3nc12
4,0.041 µM,Cc1ccc(C(=O)NCCCN(C)CCCNC(=O)c2ccc(C)c3cc4ccccc4nc23)c2nc3ccccc3cc12
5,0.275 µM,Cc1ccc2nc3c(C(=O)NCCCN(C)CCCNC(=O)c4cccc5cc6cc(C)ccc6nc45)cccc3cc2c1

# Tested on: MCF7
# Experiment: inhibitory activity against multi drug resistant MCF cell line.
# Format: functional
# Details: Homo sapiens, in the assay text read “MCF7 cell line” for “multi drug resistant MCF cell line”
# Method in brief: as §1
row,GI50,SMILES
1,1.02 µM,CN(CCCNC(=O)c1cccc2cc3cccc(-c4ccccc4)c3nc12)CCCNC(=O)c1cccc2cc3cccc(-c4ccccc4)c3nc12
2,3.03 µM,Cc1ccc2cc3ccccc3nc2c1C(=O)NCCCN(C)CCCNC(=O)c1c(C)ccc2cc3ccccc3nc12
3,0.614 µM,CN(CCCNC(=O)c1cccc2cc3c(Cl)cccc3nc12)CCCNC(=O)c1cccc2cc3c(Cl)cccc3nc12
4,0.054 µM,Cc1ccc(C(=O)NCCCN(C)CCCNC(=O)c2ccc(C)c3cc4ccccc4nc23)c2nc3ccccc3cc12
5,0.19 µM,Cc1ccc2nc3c(C(=O)NCCCN(C)CCCNC(=O)c4cccc5cc6cc(C)ccc6nc45)cccc3cc2c1

# Tested on: Lewis lung carcinoma cell line
# Experiment: Inhibitory activity of tested against Murine Lewis lung carcinoma
# Format: functional, cell-based
# Details: Mus musculus
# Method in brief: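 Lewis lung carcinoma (LLTC) cells at 10^3 cells/well, 4-day continuous drug exposure, growth read by sulforhodamine assay. IC50 (nM) = concentration giving 50% of control cell number. Duplicate independent assays, CV ca. 25%.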
row,IC50,SMILES
1,1.08 µM,CN(CCCNC(=O)c1cccc2cc3cccc(-c4ccccc4)c3nc12)CCCNC(=O)c1cccc2cc3cccc(-c4ccccc4)c3nc12
2,2.4 µM,Cc1ccc2cc3ccccc3nc2c1C(=O)NCCCN(C)CCCNC(=O)c1c(C)ccc2cc3ccccc3nc12
3,0.123 µM,CN(CCCNC(=O)c1cccc2cc3c(Cl)cccc3nc12)CCCNC(=O)c1cccc2cc3c(Cl)cccc3nc12
4,0.014 µM,Cc1ccc(C(=O)NCCCN(C)CCCNC(=O)c2ccc(C)c3cc4ccccc4nc23)c2nc3ccccc3cc12
5,0.073 µM,Cc1ccc2nc3c(C(=O)NCCCN(C)CCCNC(=O)c4cccc5cc6cc(C)ccc6nc45)cccc3cc2c1

# Tested on: NCI/ADR-RES
# Experiment: inhibitory activity against multi drug resistant NCI/ADR cell line.
# Format: functional
# Details: Homo sapiens
# Method in brief: as §1
row,SMILES,GI50
1,CN(CCCNC(=O)c1cccc2cc3cccc(-c4ccccc4)c3nc12)CCCNC(=O)c1cccc2cc3cccc(-c4ccccc4)c3nc12,1.79 µM
2,Cc1ccc2cc3ccccc3nc2c1C(=O)NCCCN(C)CCCNC(=O)c1c(C)ccc2cc3ccccc3nc12,16 µM
3,CN(CCCNC(=O)c1cccc2cc3c(Cl)cccc3nc12)CCCNC(=O)c1cccc2cc3c(Cl)cccc3nc12,0.624 µM
4,Cc1ccc(C(=O)NCCCN(C)CCCNC(=O)c2ccc(C)c3cc4ccccc4nc23)c2nc3ccccc3cc12,0.077 µM
5,Cc1ccc2nc3c(C(=O)NCCCN(C)CCCNC(=O)c4cccc5cc6cc(C)ccc6nc45)cccc3cc2c1,0.48 µM

# Tested on: P388
# Experiment: Inhibitory activity against Murine […]
# Format: functional, cell-based
# Details: Mus musculus
# Method in brief: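 Murine P388 leukemia cells seeded at 4.5 × 10^3 cells/well, cultured 3 days with drug; growth measured by [3H]TdR uptake. IC50 = drug concentration (nM) reducing cell number to 50% of controls. Independent assays in duplicate, CV ca. 25%.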
row,IC50,SMILES
1,1.23 µM,CN(CCCNC(=O)c1cccc2cc3cccc(-c4ccccc4)c3nc12)CCCNC(=O)c1cccc2cc3cccc(-c4ccccc4)c3nc12
2,3.5 µM,Cc1ccc2cc3ccccc3nc2c1C(=O)NCCCN(C)CCCNC(=O)c1c(C)ccc2cc3ccccc3nc12
3,0.75 µM,CN(CCCNC(=O)c1cccc2cc3c(Cl)cccc3nc12)CCCNC(=O)c1cccc2cc3c(Cl)cccc3nc12
4,0.17 µM,Cc1ccc(C(=O)NCCCN(C)CCCNC(=O)c2ccc(C)c3cc4ccccc4nc23)c2nc3ccccc3cc12
5,0.27 µM,Cc1ccc2nc3c(C(=O)NCCCN(C)CCCNC(=O)c4cccc5cc6cc(C)ccc6nc45)cccc3cc2c1

# Tested on: SK-OV-3
# Experiment: inhibitory activity against ovarian carcinoma SKOV3 cell line.
# Format: functional
# Details: Homo sapiens
# Method in brief: as §1
row,GI50,SMILES
1,12 µM,CN(CCCNC(=O)c1cccc2cc3cccc(-c4ccccc4)c3nc12)CCCNC(=O)c1cccc2cc3cccc(-c4ccccc4)c3nc12
2,13 µM,Cc1ccc2cc3ccccc3nc2c1C(=O)NCCCN(C)CCCNC(=O)c1c(C)ccc2cc3ccccc3nc12
3,1.07 µM,CN(CCCNC(=O)c1cccc2cc3c(Cl)cccc3nc12)CCCNC(=O)c1cccc2cc3c(Cl)cccc3nc12
4,1.17 µM,Cc1ccc(C(=O)NCCCN(C)CCCNC(=O)c2ccc(C)c3cc4ccccc4nc23)c2nc3ccccc3cc12
5,1.18 µM,Cc1ccc2nc3c(C(=O)NCCCN(C)CCCNC(=O)c4cccc5cc6cc(C)ccc6nc45)cccc3cc2c1

# Tested on: Jurkat
# Experiment: Ratio of inhibitory activity against amsacrine resistant jurkat cells to inhibitory activity against wild type human jurkat cells
# Format: functional
# Details: not given
# Method in brief: (§2)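 Wild-type Jurkat (JLC) and its amsacrine-resistant (JLA) or doxorubicin-resistant (JLD) sublines each seeded at 3.75 × 10^3 cells/well, 4 days with drug, sulforhodamine read-out. IC50 (nM) for 50% of control cell number; ratio = resistant-line IC50 divided by JLC IC50. Duplicate assays, CV ca. 25%.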
row,SMILES,Ratio
1,CN(CCCNC(=O)c1cccc2cc3cccc(-c4ccccc4)c3nc12)CCCNC(=O)c1cccc2cc3cccc(-c4ccccc4)c3nc12,0.5
2,Cc1ccc2cc3ccccc3nc2c1C(=O)NCCCN(C)CCCNC(=O)c1c(C)ccc2cc3ccccc3nc12,0.9
3,CN(CCCNC(=O)c1cccc2cc3c(Cl)cccc3nc12)CCCNC(=O)c1cccc2cc3c(Cl)cccc3nc12,0.8
4,Cc1ccc(C(=O)NCCCN(C)CCCNC(=O)c2ccc(C)c3cc4ccccc4nc23)c2nc3ccccc3cc12,0.6
5,Cc1ccc2nc3c(C(=O)NCCCN(C)CCCNC(=O)c4cccc5cc6cc(C)ccc6nc45)cccc3cc2c1,0.9

# Tested on: Jurkat
# Experiment: Ratio of inhibitory activity against doxorubicin resistant jurkat cells to inhibitory activity against wild type human jurkat cells
# Format: functional
# Details: not given
# Method in brief: as §2
row,SMILES,Ratio
1,CN(CCCNC(=O)c1cccc2cc3cccc(-c4ccccc4)c3nc12)CCCNC(=O)c1cccc2cc3cccc(-c4ccccc4)c3nc12,0.8
2,Cc1ccc2cc3ccccc3nc2c1C(=O)NCCCN(C)CCCNC(=O)c1c(C)ccc2cc3ccccc3nc12,1
3,CN(CCCNC(=O)c1cccc2cc3c(Cl)cccc3nc12)CCCNC(=O)c1cccc2cc3c(Cl)cccc3nc12,1.2
4,Cc1ccc(C(=O)NCCCN(C)CCCNC(=O)c2ccc(C)c3cc4ccccc4nc23)c2nc3ccccc3cc12,1
5,Cc1ccc2nc3c(C(=O)NCCCN(C)CCCNC(=O)c4cccc5cc6cc(C)ccc6nc45)cccc3cc2c1,1.1
